Screens from PubChem BioAssay.
AHR act = activates the human aryl hydrocarbon receptor; AID 2796; hit rate 2.5% among 320,000; P35869; AHR-responsive luciferase reporter cells, luminescence; activation, % at 5 µM; in the data active = activation above about 47%;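 also: 0% = vehicle wells and 100% = reference agonist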
Lipid droplet = modulators of hepatic lipid droplet formation | hit rate 0.4% among 240,000 | AML12 mouse hepatocytes, oleate lipid droplets, BODIPY imaging | inhibition, % at 6.5 µM | AID 1656;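 active = lipid droplet intensity inhibited by at least 50%, with more than 500 cells counted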
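Assay system: AML12 mouse liver cells | Compound: 6.5 µM single-point dosing | Schedule: Overnight exposure | Technique: Fluorescence imaging, 20x objective, two fields per well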
SR-BI uptake up = activators of SR-BI mediated HDL lipid uptake; CHO ldlA[mSR-BI] cells, DiI-HDL uptake fluorescence, 3 h; 100 = double the neutral-control signal; activation, % at 12.5 µM; hit rate 0.096% among 320,000; AID 504775;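 active = mean replicate activation of at least 60% and every replicate at or above 60%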;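 also: 0% = median plate neutral-control signal and 100% = twice that signal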
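material = CHO ldlA[mSR-BI] cells | medium = Ham's F12 with 0.5% BSA, HEPES 25 mM, pH 7.4 | reagent = fluorescent DiI-HDL, 10 µg/mL final | compound dosing = single-point compound dose | incubation = 3 h, 37 °C | measured by = bottom-read fluorescence, 550/595 nm | measure = HDL uptake via cellular fluorescence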
CR mimetic SO = caloric restriction mimetics inhibiting age-related superoxide in yeast | superoxide response (% of plate mean), % at 10 µM | S. cerevisiae aged cells, superoxide DHE fluorescence; hits give low values | hit rate 0.18% among 330,000;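 active = superoxide response under a set limit, about three screen SD below normal, cut at about 65% in these data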;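 also: yeast aged for seven days with compound at 30 °C before DHE staining; 100% = average MFI of all compound-treated wells on the plate with controls excluded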
SMARCA2 act = increases SMARCA2 function in MMTV reporter cells; MG213 cells, MMTV-luciferase reporter, dexamethasone, overnight; activation, % at 9.1 µM; hit rate 1% among 370,000; AID 652017; in the data active = activation above about 7.8%;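 also: 0% = vehicle wells and 100% = reference activator wells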
SR-BI HDL uptake = blocks mouse SR-BI lipid uptake from DiI-HDL | Q61009 | ldlA[mSR-BI] CHO cells, DiI-HDL uptake fluorescence, 3 h | inhibition, % at 12.5 µM | hit rate 0.96% among 320,000 | AID 488896;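 active = mean replicate inhibition of at least 70% and a set share of replicates each scoring 70 or more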;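 also: 0% = median of neutral control wells and 100% = median of positive control wells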
Numbers without * were called inactive; / = not tested or not shown. Sampled rows, rich in hits. Any-hit rate of the full collection: about 4.3%.

SMILES	AHR act	Lipid droplet	SR-BI uptake up	CR mimetic SO	SMARCA2 act	SR-BI HDL uptake
O=c1oc2ccccc2cc1-c1cn2ccccc2n1	76*	3	-7	121	0	7
Cc1nc(N2CCCCC2)sc1C(=O)c1ccc(SCCO)c([N+](=O)[O-])c1	-2	-14	-78	87	-1	78*
CCOC(=O)c1ccc(Nc2nc(C)cc(C)c2C#N)cc1	6	16	-73	74	-1	73*
CCNC(=S)N(CCc1c(C)[nH]c2ccc(Cl)cc12)Cc1ccco1	47*	-48	-55	118	-3	55
COC(=O)[C@]12C[C@H](CC(=O)N3CCN(C(=O)c4ccco4)CC3)C(=O)N(CCc3ccc(OC)c(OC)c3)C1=C[C@H](C(C)(C)C)O[C@@H]2C	/	/	/	/	-1	/
COC(=O)N/N=C/c1ccc(-c2cc(Cl)cc(Cl)c2)o1	-12	2	19	117	-2	-19
S=c1[nH]nc(-c2n[nH]c3c2CCC3)n1N=Cc1ccc(Br)s1	/	/	/	/	0	/
O=c1c(-c2ccco2)[n+]([O-])c2ccccc2n1OCc1ccccc1	61*	0	-41	95	7	41
COC(=O)Cc1nnn2c1[C@@H](C)[C@@H](c1ccccc1Br)O[C@@H](C)C2	/	/	/	/	0	/
CC(=O)c1ccc(NC(=O)C(C)Sc2nnc(C3CC3)n2C2CC2)cc1 (configuration not stated)	-1	/	-76	105	-2	76*
Cc1ccc(-n2c(C(C)C)nc3oc4ccccc4c(=O)c3c2=O)cc1	75*	0	14	84	2	-14
Cc1nc(-c2ccccn2)sc1C(=O)Nc1ccc(F)cc1	118*	/	/	132	3	/
COc1ccc(NC(=O)CSc2c3c(nc4ccccc24)CCCC3)c(OC)c1	2	-16	-26	115	-2	26
COc1ccc(NC(=O)N2CCN(c3nc(-c4cccc(OC)c4)cs3)CC2)cc1	4	-5	-71	106	-4	71*
Oc1nc(Nc2ccccc2)sc1/C=C1\C=Nc2ccccc21	147*	/	/	108	5	/
O=[N+]([O-])c1cccc(-c2csc(N/N=C/c3cccc(O)c3)n2)c1	74*	19	-101	91	0	101*
Cc1ccc2c(c1)N(CC(=O)NCCCN1C(C)CCCC1C)C(=O)c1cccnc1O2 (configuration not stated)	-1	-5	13	97	7	-13
O=S(=O)(Nc1c(O)ccc2ccccc12)c1ccc(F)cc1	55*	/	-4	115	5	4
CCCNc1nc(N)nc(-c2cc(Cl)ccc2OC)n1	11	-2	5	84	0	-5
Cc1cc(/C=N/n2c(COc3ccccc3C)nc3ccccc3c2=O)c(O)c([N+](=O)[O-])c1	13	0	-144	92	1	144*
O=CN1Cc2[nH]c3ccccc3c2N(c2ccc(Cl)cc2)C1=O	65*	/	/	108	-1	/
CCc1cccc(CC)c1N1C(=O)c2cc(N3CCOCC3)c([N+](=O)[O-])cc2C1=O	0	-8	-75	97	-3	75*
CC1=NN(C(N)=S)C(=O)C1N=Nc1cccc2ccccc12 (configuration not stated)	93*	-3	/	103	/	/
COc1ccc(NC(=O)C2=Cc3ccccc3OC2)cc1	4	2	/	111	1	/
CCN(CC)C(=O)CC[C@@H]1CC[C@]2(CCCN(Cc3cccc4ccccc34)C2)O1	/	/	/	/	-2	/
SMILES	AHR act	Lipid droplet	SR-BI uptake up	CR mimetic SO	SMARCA2 act	SR-BI HDL uptake
CC(C)(C)OC(=O)n1ccc2ccc(-c3ccc4cc[nH]c4c3)cc21	/	/	/	/	2	/
c1ccc(CNC2CCC23CCC(c2ccccc2)CC3)cc1 (configuration not stated)	/	/	/	/	-5	/
COc1cccc(-c2cc3nc(-c4ccccc4)cc(N4CCCC(O)C4)n3n2)c1 (configuration not stated)	74*	-11	-55	113	-1	55
CCCCOCC1CN(CCCC)S(=O)(=O)c2c(cccc2Sc2ccc(OC)c(OC)c2)O1 (configuration not stated)	/	/	/	/	-2	/
Cc1ccc(Nc2nnc(SCC(=O)c3ccc(Br)s3)s2)c(C)c1	60*	-16	16	119	-4	-16
O=C(NNC(=S)NC(=O)c1cccnc1)c1ccc(Cl)cc1	-2	/	12	105	-1	-12
O=C1CCC(NC(=O)Cc2ccccc2)C(=O)N1 (configuration not stated)	/	/	/	/	0	/
COC(=O)C1=C(C)N(Cc2ccc(C(F)(F)F)cc2)C(=NCc2ccccc2)NC1c1ccccc1 (configuration not stated)	/	/	/	/	-10	/
COc1ccc(-c2cc(-c3nnc(SCC(=O)Nc4ccc(OCc5ccccc5)cc4)n3N)[nH]n2)cc1	/	/	/	/	-2	/
COn1c(-c2ccccc2)nc2ccc(Cl)cc21	4	/	-5	92	-1	5
S=C(Nc1ccccn1)c1ccccn1	61*	7	42	105	7.8*	-42
COC(=O)[C@]12C[C@H](CC(=O)NCCC(C)C)C(=O)N(Cc3ccco3)C1=C[C@H](C1CCCC1)O[C@@H]2C	/	/	/	/	-1	/
CCOC(=O)Cc1csc(NC(=O)c2sc3nc4c(C)cc(C)cc4cc3c2N)n1	13	-37	-80	96	3	80*
CCOC(=O)c1ccc(S(=O)(=O)N2CCC(C(=O)O)CC2)cc1	0	/	69*	91	1	-69
COCc1c(C(=O)OCC(=O)NCCc2ccc(S(N)(=O)=O)cc2)oc2ccccc12	1	/	9	65*	0	-9
COc1ccc(-c2nnc(SCC(=O)NN=C(C)c3cccc4ccccc34)n2-c2ccc(C)cc2)cc1	/	/	/	/	-3	/
O=C(Nc1nccs1)C(=O)c1c[nH]c2ccccc12	59*	-1	-1	119	7	1
CC1=NN(C(=O)c2ccccc2)C(O)(c2ccc(Br)cc2)C1 (configuration not stated)	7	5	-94	98	3	94*
N/C(=N/OC(=O)c1ccccc1Cl)c1nonc1N	0	-4	-15	91	8	15
C/C(CC(=O)Nc1ccc(Cl)cc1C(F)(F)F)=N\NC(=O)c1ccccn1	6	-4	14	96	5	-14
[O-]/C(=C(\C(=S)Nc1cccc2ccccc12)[n+]1ccccc1)c1ccc(Cl)s1	73*	0	15	99	-2	-15
COc1ccc(CCC[C@H](CCC(=O)N(c2ccccc2)c2ccccc2)CCc2ccccc2)cc1	/	/	/	/	-4	/
COc1ccc2c(c1)[C@@]1(NCCc3c1[nH]c1ccc(OC)cc31)C(=O)N2	/	/	/	/	-3	/
CCC(C)Sc1cc(-c2nc3ccccn3c2NC2CCCCC2)ccc1OC (configuration not stated)	24	/	66*	99	-3	-66
Nn1c(SCC(=O)Nc2ccc(OCc3ccccc3)cc2)nnc1-c1cc(-c2ccccc2)n[nH]1	/	/	/	/	-2	/
N=c1n(CCO)c2ccccc2n1CCN1CCCCC1	0	-1	15	95	-4	-15
C=CCNc1nc(NCc2ccccc2)c(C#N)c2c1CN(C)CC2	54*	/	7	85	7	-7
